Test results: ChEMBL document CHEMBL5674880 (PLoS One, 2018)

Legend:
Type in all cases: functional, cell-based
[1] = tested on: AN3-CA; assay: Antiproliferative activity against human AN3-CA cells after 10 days; settings: 240 h
Outline: (§1)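 Tested as part of a 240-line cancer cell panel (Eurofins Oncopanel); all lines were mycoplasma-negative and STR-verified. Cells were exposed to a compound concentration series in 2D culture for 10 days. The highest concentration was 10 μM or 25 μM, depending on the inhibitor. Antiproliferative IC50 was derived from the mean of three biological replicates.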

[2] = Antiproliferative activity against human SK-N-BE(2)-C cells after 10 days; settings: 240 h
[3] = tested on: BFTC-905; assay: Antiproliferative activity against human BFTC-905 cells after 10 days; settings: BFTC-905, 240 h; outline: as §1
[4] = tested on: BT-549; assay: Antiproliferative activity against human BT-549 cells after 10 days; settings: BT-549, 240 h; outline: as §1
[5] = Antiproliferative activity against human C32TG cells after 10 days; settings: 240 h; outline: as §1
[6] = tested on: C-33-A; assay: Antiproliferative activity against human C-33-A cells after 10 days; settings: 240 h; outline: as §1
[7] = tested on: CAMA-1; assay: Antiproliferative activity against human CAMA-1 cells after 10 days; settings: CAMA-1, 240 h; outline: as §1
[8] = Antiproliferative activity against human CEM/C1 cells after 10 days; settings: CEM/C1, 240 h; outline: as §1
[9] = tested on: COLO 320DM; assay: Antiproliferative activity against human COLO 320DM cells after 10 days; settings: 240 h; outline: as §1
[10] = tested on: Daoy; assay: Antiproliferative activity against human Daoy cells after 10 days; settings: 240 h
Outline: (§2)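 10-day 2D proliferation screen of a broad cancer cell panel (about 240 lines, Eurofins Oncopanel). All lines were mycoplasma negative and STR verified. Compounds were dosed up to a top concentration of 10 μM or 25 μM, depending on the inhibitor. Anti-proliferative IC50 values are the average of three biological replicates.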

[11] = tested on: DMS-114; assay: Antiproliferative activity against human DMS-114 cells after 10 days; settings: DMS-114, 240 h; outline: as §2
[12] = tested on: DOHH-2; assay: Antiproliferative activity against human DOHH-2 cells after 10 days; settings: DOHH-2, 240 h; outline: as §2
[13] = tested on: EM-2; assay: Antiproliferative activity against human EM-2 cells after 10 days; settings: EM-2, 240 h; outline: as §2
[14] = tested on: HCT-15; assay: Antiproliferative activity against human HCT-15 cells after 10 days; settings: HCT-15, 240 h
Outline: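 Cell lines run in the Eurofins Oncopanel broad cancer panel, all mycoplasma-negative and STR-verified. Cells were exposed to a compound concentration series in a 10-day proliferation assay, and an anti-proliferative IC50 was derived. Values are the mean of three biological replicates.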

[15] = tested on: HOS; assay: Antiproliferative activity against human HOS cells after 10 days; settings: 240 h; outline: as §2
[16] = tested on: HPAF-II; assay: Antiproliferative activity against human HPAF-II cells after 10 days; settings: 240 h; outline: as §2
[17] = tested on: Hs746T; assay: Antiproliferative activity against human Hs746T cells after 10 days; settings: 240 h; outline: as §2
[18] = tested on: HT; assay: Antiproliferative activity against human HT cells after 10 days; settings: 240 h; outline: as §2
[19] = tested on: HT-29; assay: Antiproliferative activity against human HT-29 cells after 10 days; settings: HT-29, 240 h; outline: as §2
[20] = tested on: HT-3; assay: Antiproliferative activity against human HT-3 cells after 10 days; settings: HT-3, 240 h; outline: as §2
[21] = Antiproliferative activity against human HUH-6-clone5 cells after 10 days; settings: HUH-6-clone5, 240 h; outline: as §2
[22] = tested on: K562; assay: Antiproliferative activity against human K562 cells after 10 days; settings: K562, 240 h
Outline: (§3)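 Broad cancer cell line panel (Eurofins Oncopanel, about 240 lines; mycoplasma negative, STR verified) grown in 2D culture and exposed to compound in a 10-day proliferation assay. The top concentration was 10 μM for the SMYD2 inhibitor series and 25 μM for the SMYD3 inhibitor. The proliferative IC50 is taken from concentration-response data, each value the mean of three biological replicates.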

[23] = tested on: KATO III stomach cancer cell line; assay: Antiproliferative activity against human KATO III cells after 10 days; settings: 240 h; outline: as §3
[24] = tested on: MCF7; assay: Antiproliferative activity against human MCF7 cells after 10 days; settings: MCF7, 240 h; outline: as §3
[25] = tested on: MC-IXC; assay: Antiproliferative activity against human MC-IXC cells after 10 days; settings: 240 h; outline: as §3
[26] = tested on: MDA-MB-436; assay: Antiproliferative activity against human MDA-MB-436 cells after 10 days; settings: MDA-MB-436, 240 h; outline: as §3
[27] = tested on: MHH-PREB-1; assay: Antiproliferative activity against human MHH-PREB-1 cells after 10 days; settings: MHH-PREB-1, 240 h; outline: as §3
[28] = tested on: NCI-H441; assay: Antiproliferative activity against human NCI-H441 cells after 10 days; settings: NCI-H441, 240 h; outline: as §3
[29] = tested on: NCI-H508; assay: Antiproliferative activity against human NCI-H508 cells after 10 days; settings: NCI-H508, 240 h; outline: as §3
[30] = tested on: OVCAR-3; assay: Antiproliferative activity against human OVCAR-3 cells after 10 days; settings: OVCAR-3, 240 h; outline: as §3
[31] = tested on: RKO; assay: Antiproliferative activity against human RKO cells after 10 days; settings: 240 h; outline: as §3
[32] = tested on: RL95-2; assay: Antiproliferative activity against human RL95-2 cells after 10 days; settings: RL95-2, 240 h
[33] = tested on: RPMI-8226; assay: Antiproliferative activity against human RPMI-8226 cells after 10 days; settings: RPMI-8226, 240 h
[34] = tested on: SCC-25; assay: Antiproliferative activity against human SCC-25 cells after 10 days; settings: SCC-25, 240 h
[35] = tested on: SiHa; assay: Antiproliferative activity against human SiHa cells after 10 days; settings: 240 h
[36] = tested on: SK-NEP-1; assay: Antiproliferative activity against human SK-NEP-1 cells after 10 days; settings: SK-NEP-1, 240 h
[37] = tested on: SK-N-FI; assay: Antiproliferative activity against human SK-N-FI cells after 10 days; settings: 240 h
[38] = tested on: SNB-19; assay: Antiproliferative activity against human SNB-19 cells after 10 days; settings: SNB-19, 240 h
[39] = tested on: SNU-5; assay: Antiproliferative activity against human SNU-5 cells after 10 days; settings: SNU-5, 240 h
[40] = tested on: ST486; assay: Antiproliferative activity against human ST486 cells after 10 days; settings: ST486, 240 h
[41] = tested on: SU.86.86; assay: Antiproliferative activity against human SU-86-86 cells after 10 days; settings: SU.86.86, 240 h
[42] = tested on: SW1088; assay: Antiproliferative activity against human SW1088 cells after 10 days; settings: SW1088, 240 h
[43] = tested on: SW1417; assay: Antiproliferative activity against human SW1417 cells after 10 days; settings: SW1417, 240 h
[44] = tested on: SW1783; assay: Antiproliferative activity against human SW1783 cells after 10 days; settings: SW1783, 240 h
[45] = tested on: SW48; assay: Antiproliferative activity against human SW48 cells after 10 days; settings: SW48, 240 h
[46] = tested on: SW872; assay: Antiproliferative activity against human SW872 cells after 10 days; settings: SW872, 240 h
[47] = tested on: SW 962; assay: Antiproliferative activity against human SW 962 cells after 10 days; settings: SW 962, 240 h
[48] = tested on: SW982; assay: Antiproliferative activity against human SW982 cells after 10 days; settings: SW982, 240 h
[49] = tested on: T98G; assay: Antiproliferative activity against human T98G cells after 10 days; settings: 240 h
[50] = tested on: U2OS; assay: Antiproliferative activity against human U2OS cells after 10 days; settings: 240 h

SMILES: Cc1cn(CCN2CCN(c3ccccc3-c3cc(C#N)cc(C(=O)NCCCN4CCCC4)c3)CC2)c2ccccc12
- IC50 [1]: 2.42 µM
- IC50 [2]: 3.31 µM
- IC50 [3]: 2.5 µM
- IC50 [4]: 3.29 µM
- IC50 [5]: 2.36 µM
- IC50 [6]: 3.23 µM
- IC50 [7]: 2.93 µM
- IC50 [8]: 1.27 µM
- IC50 [9]: 2.11 µM
- IC50 [10]: 3.67 µM
- IC50 [11]: 2.33 µM
- IC50 [12]: 0.263 µM
- IC50 [13]: 2.22 µM
- IC50 [14]: 1.7 µM
- IC50 [15]: 2.13 µM
- IC50 [16]: 1.6 µM
- IC50 [17]: 4.29 µM
- IC50 [18]: 1.93 µM
- IC50 [19]: 1.26 µM
- IC50 [20]: 3.27 µM
- IC50 [21]: 1.34 µM
- IC50 [22]: 3.21 µM
- IC50 [23]: 1.39 µM
- IC50 [24]: 3.11 µM
- IC50 [25]: 1.92 µM
- IC50 [26]: 3.03 µM
- IC50 [27]: 1.06 µM
- IC50 [28]: 5.63 µM
- IC50 [29]: 3.09 µM
- IC50 [30]: 3.95 µM
- IC50 [31]: 1.04 µM
- IC50 [32]: 1.29 µM
- IC50 [33]: 1.56 µM
- IC50 [34]: 2.52 µM
- IC50 [35]: 3.26 µM
- IC50 [36]: 3.18 µM
- IC50 [37]: 6.03 µM
- IC50 [38]: 2.52 µM
- IC50 [39]: 3.32 µM
- IC50 [40]: 0.955 µM
- IC50 [41]: 3.55 µM
- IC50 [42]: 1.18 µM
- IC50 [43]: 3.23 µM
- IC50 [44]: 2.96 µM
- IC50 [45]: 1.35 µM
- IC50 [46]: 2.53 µM
- IC50 [47]: 3.38 µM
- IC50 [48]: 5.79 µM
- IC50 [49]: 5.87 µM
- IC50 [50]: 1.68 µM

SMILES: O=C(NC1CN(Cc2cnn(Cc3ccccc3)c2)C1)c1cn(C2CC2)nn1
- IC50 [1]: > 10 µM
- IC50 [2]: > 10 µM
- IC50 [3]: > 10 µM
- IC50 [4]: > 10 µM
- IC50 [5]: > 10 µM
- IC50 [6]: > 10 µM
- IC50 [7]: > 10 µM
- IC50 [8]: > 10 µM
- IC50 [9]: > 10 µM
- IC50 [10]: > 10 µM
- IC50 [11]: > 10 µM
- IC50 [12]: > 10 µM
- IC50 [13]: > 10 µM
- IC50 [14]: > 10 µM
- IC50 [15]: > 10 µM
- IC50 [16]: > 10 µM
- IC50 [17]: > 10 µM
- IC50 [18]: > 10 µM
- IC50 [19]: > 10 µM
- IC50 [20]: > 10 µM
- IC50 [21]: > 10 µM
- IC50 [22]: > 10 µM
- IC50 [23]: > 10 µM
- IC50 [24]: > 10 µM
- IC50 [25]: > 10 µM
- IC50 [26]: > 10 µM
- IC50 [27]: > 10 µM
- IC50 [28]: > 10 µM
- IC50 [29]: > 10 µM
- IC50 [30]: > 10 µM
- IC50 [31]: > 10 µM
- IC50 [32]: > 10 µM
- IC50 [33]: > 10 µM
- IC50 [34]: > 10 µM
- IC50 [35]: > 10 µM
- IC50 [36]: > 10 µM
- IC50 [37]: > 10 µM
- IC50 [38]: > 10 µM
- IC50 [39]: > 10 µM
- IC50 [40]: > 10 µM
- IC50 [41]: > 10 µM
- IC50 [42]: > 10 µM
- IC50 [43]: > 10 µM
- IC50 [44]: > 10 µM
- IC50 [45]: > 10 µM
- IC50 [46]: > 10 µM
- IC50 [47]: > 10 µM
- IC50 [48]: > 10 µM
- IC50 [49]: > 10 µM
- IC50 [50]: > 10 µM
